In ChEMBL document CHEMBL5055640, “Discovery of Novel Acetamide-Based Heme Oxygenase-1 Inhibitors with Potent In Vitro Antiproliferative Activity” (J Med Chem, 2021):
Calls of active or inactive are those of the source. The rule behind the calls is not given here.

What was measured:
A 172 [1] = test: Antiproliferative activity against human A172 cells assessed as reduction in cell viability at 1 uM incubated for 48 hrs by MTT assay; format: functional, cell-based
In short: (§1)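 Cells grown in DMEM with 10% heat-inactivated FBS and penicillin/streptomycin at 37 °C, 5% CO2, seeded at 7 × 10^3 cells/well. After 24 h, treated 48 h at 1, 10 or 50 μM. MTT 0.5 mg/mL added for 4 h at 37 °C, formazan dissolved in DMSO, A570 read. Eight replicate wells per group, at least three independent experiments, % of control, mean ± SEM.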

DU-145 [2] = test: Reduction in HO-1 expression in human DU-145 cells at 10 uM incubated for 48 hrs by Western blot analysis; format: functional, cell-based
In short: (§2)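 Cells treated 48 h at 10 μM. Lysed in Tris/EDTA/EGTA/sucrose buffer with protease and phosphatase inhibitors, sonicated, spun. 30 μg protein resolved on 4–15% Bis-Tris gel, transferred to PVDF, probed for HO-1. Band density normalized to actin and given as fold change; three independent experiments, mean ± SEM.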

A 172 [3] = test: Antiproliferative activity against human A172 cells assessed as reduction in cell viability at 10 uM incubated for 48 hrs by MTT assay; format: functional, cell-based; in short: as §1
A549 [4] = test: Antiproliferative activity against human A549 cells assessed as reduction in cell viability at 10 uM incubated for 48 hrs by MTT assay; format: functional, cell-based; in short: as §1
A549 [5] = test: Antiproliferative activity against human A549 cells assessed as reduction in cell viability at 1 uM incubated for 48 hrs by MTT assay; format: functional, cell-based; in short: as §1
A 172 [6] = test: Antiproliferative activity against human A172 cells assessed as reduction in cell viability at 50 uM incubated for 48 hrs by MTT assay; format: functional, cell-based; in short: as §1
Heme oxygenase 1 = molecular target: T1, Heme oxygenase 1 (Rattus norvegicus, UniProt P06762); test: Inhibition of Sprague-Dawley rat spleen microsome HO-1 assessed as bilirubin formation incubated for 60 mins by double-beam spectrophotometry; format: microsomes
T1 sequence (P06762 whole entry): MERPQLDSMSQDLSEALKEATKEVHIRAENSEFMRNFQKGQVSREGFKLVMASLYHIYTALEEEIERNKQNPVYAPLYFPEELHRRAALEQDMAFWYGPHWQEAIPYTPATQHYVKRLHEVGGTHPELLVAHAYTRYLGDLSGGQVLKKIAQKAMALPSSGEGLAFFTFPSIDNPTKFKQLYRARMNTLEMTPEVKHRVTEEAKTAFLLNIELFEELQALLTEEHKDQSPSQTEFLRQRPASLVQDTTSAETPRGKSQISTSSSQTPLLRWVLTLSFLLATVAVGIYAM

Heme oxygenase 2 = molecular target: T2, Heme oxygenase 2 (Rattus norvegicus, UniProt P23711); test: Inhibition of Sprague-Dawley rat brain microsome HO-2 assessed as bilirubin formation incubated for 60 mins by double-beam spectrophotometry; format: microsomes
T2 sequence (P23711 whole entry): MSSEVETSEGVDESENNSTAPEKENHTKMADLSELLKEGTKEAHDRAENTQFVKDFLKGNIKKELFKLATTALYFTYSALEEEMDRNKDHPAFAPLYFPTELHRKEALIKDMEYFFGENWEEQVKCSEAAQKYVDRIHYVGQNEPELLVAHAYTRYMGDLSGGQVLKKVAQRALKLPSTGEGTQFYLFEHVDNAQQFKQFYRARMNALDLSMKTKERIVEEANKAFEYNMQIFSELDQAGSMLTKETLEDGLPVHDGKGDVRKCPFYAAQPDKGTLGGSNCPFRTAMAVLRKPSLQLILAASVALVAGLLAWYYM

U-87MG ATCC [7] = test: Reduction in HO-1 expression in human U-87MG cells at 10 uM incubated for 48 hrs by Western blot analysis; format: functional, cell-based; in short: as §2
U-87 MG [8] = test: Antiinvasive activity against human U-87 MG cells assessed as reduction in cell motility measured after 48 hrs by wound healing assay; format: functional, cell-based; conditions: U-87MG ATCC
In short: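 Confluent U87MG monolayers (5 × 10^4 cells/well) scratched with a pipette tip, then cultured in 1% serum medium with or without 10 μM compound. Cells advancing into the wound counted at 24 and 48 h in three random high-power fields per well, duplicate wells, and expressed as % of control. Mean ± SEM.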

U-87 MG [9] = test: Antiproliferative activity against human U-87MG cells assessed as reduction in cell viability at 50 uM incubated for 48 hrs by MTT assay relative to control; format: functional, U-87MG ATCC; conditions: for inhibition: U-87MG ATCC; in short: as §1
U-87MG ATCC [10] = test: Reduction in VEGF intracellular expression in human U-87 MG cells by Western blot analysis; format: functional, cell-based
In short: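 U87MG cells treated 48 h with vehicle or 10 μM compound. Lysates (30 μg protein) resolved on 4–15% Bis-Tris gel and immunoblotted with goat polyclonal anti-VEGF; β-tubulin and β-actin antibodies also used.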

H5V = test: Antiangiogenesis activity in mouse H5V cells assessed as decrease in tube like structure formation using culture medium derived from human U-87 MG cells treated at 10 uM for 48 hrs; format: functional, cell-based
In short: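 Conditioned medium: subconfluent U87MG cells held 48 h at 37 °C in 1% FBS medium with 10 μM compound or vehicle, then spun and frozen. Overnight-starved H5V endothelial cells seeded on reduced-growth-factor basement membrane matrix and cultured 48 h at 37 °C in the conditioned medium. Tubes counted in three random fields and expressed as % of control.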

U-87 MG [11] = test: Antiproliferative activity against human U-87MG cells assessed as reduction in cell viability at 1 uM incubated for 48 hrs by MTT assay relative to control; format: functional, U-87MG ATCC; in short: as §1
U-87 MG [12] = test: Antiproliferative activity against human U-87MG cells assessed as reduction in cell viability at 10 uM incubated for 48 hrs by MTT assay relative to control; format: functional, U-87MG ATCC; in short: as §1
[13] = molecular target: T3, Heme oxygenase 1 (Homo sapiens) (UniProt P09601); test: Inhibition of human HO-1 activity in human U-87MG cells assessed as reduction in immunoreactivity in cytoplasm at 10 uM incubated for 48 hrs […]; format: cell-based
T3 sequence (whole entry): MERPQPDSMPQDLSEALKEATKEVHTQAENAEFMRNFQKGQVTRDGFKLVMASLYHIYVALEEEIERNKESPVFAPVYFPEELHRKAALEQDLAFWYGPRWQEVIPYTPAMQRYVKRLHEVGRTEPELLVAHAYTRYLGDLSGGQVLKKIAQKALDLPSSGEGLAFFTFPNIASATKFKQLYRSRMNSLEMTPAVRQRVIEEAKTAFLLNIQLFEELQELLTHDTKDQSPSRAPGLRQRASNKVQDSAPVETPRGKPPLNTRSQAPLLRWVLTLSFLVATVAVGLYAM
In short: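 U87MG cells on coverslips treated 48 h at 10 μM or left untreated. Fixed in 4% paraformaldehyde, permeabilized with 0.2% Triton X-100, blocked with 0.1% BSA, probed with rabbit anti-HO-1 then Alexa Fluor 488 anti-rabbit. Nuclei counterstained with DAPI; random fields imaged by fluorescence microscopy.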

[14] = molecular target: T3, Heme oxygenase 1 (Homo sapiens); test: Inhibition of human HO-1 activity in human U-87MG cells assessed as bilirubin formation at 10 uM
U-87MG ATCC [15] = test: Reduction in VEGF release in human U-87 MG cells by ELISA; format: functional, cell-based
In short: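 Confluent U87MG cells in 1% FBS medium treated 48 h with 10 μM compound or vehicle. VEGF-A in the conditioned medium measured by sandwich ELISA: capture antibody, biotinylated anti-human VEGF, HRP-streptavidin, TMB substrate, absorbance at 450 nm.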

DU-145 [16] = test: Antiproliferative activity against human DU145 cells assessed as reduction in cell viability at 50 uM incubated for 48 hrs by MTT assay; format: functional, cell-based; in short: as §1
A549 [17] = test: Antiproliferative activity against human A549 cells assessed as reduction in cell viability at 50 uM incubated for 48 hrs by MTT assay; format: functional, cell-based; in short: as §1
DU-145 [18] = test: Antiproliferative activity against human DU145 cells assessed as reduction in cell viability at 10 uM incubated for 48 hrs by MTT assay; format: functional, cell-based; in short: as §1
DU-145 [19] = test: Antiproliferative activity against human DU145 cells assessed as reduction in cell viability at 1 uM incubated for 48 hrs by MTT assay; format: functional, cell-based; in short: as §1
Rattus norvegicus = organism: Rattus norvegicus; test: Selectivity index, ratio of IC50 for inhibition of Sprague-Dawley rat brain microsome HO-2 to IC50 for inhibition of Sprague-Dawley rat spleen microsome HO-1

## CN(C(=O)Cn1ccnc1)C(c1ccccc1)c1ccccc1
A 172 [1]
  inhibition: Active
DU-145 [2]
  Activity: Active
A 172 [3]
  inhibition: Active
A549 [4]
  inhibition: inactive
A549 [5]
  inhibition: inactive
A 172 [6]
  inhibition: Active

## FC(F)(F)c1ccc(SC[C@@H]2CO[C@](CCc3ccc(Cl)cc3)(Cn3ccnc3)O2)nc1
Heme oxygenase 1
  IC50: 2.1 µM
Heme oxygenase 2
  IC50: 16 µM

## CN(C(=O)Cn1ccnc1)C(c1ccccc1)C1CCCC1 (configuration not stated)
A 172 [1]
  inhibition: Active
A 172 [3]
  inhibition: Active
A 172 [6]
  inhibition: Active

## CN(C(=O)Cn1ccnc1)C(c1ccccc1)c1ccc(Cl)cc1 (configuration not stated)
A 172 [1]
  inhibition: Active
A 172 [3]
  inhibition: Active
U-87MG ATCC [7]
  Activity: Active
U-87 MG [8]
  Activity: Active
U-87 MG [9]
  inhibition at 50 µM: > 60%
U-87MG ATCC [10]
  Activity: Active
A549 [4]
  inhibition: inactive
H5V
  Activity: Active
U-87 MG [11]
  inhibition at 1 µM: > 60%
U-87 MG [12]
  inhibition at 10 µM: > 60%
[13]
  inhibition: Active
[14]
  inhibition: Active
A549 [5]
  inhibition: inactive
A 172 [6]
  inhibition: Active
U-87MG ATCC [15]
  Activity: Active

## CN(C(=O)Cn1ccnc1)c1ccccc1
Heme oxygenase 1
  IC50: 2500 µM

## CN(C(=O)Cn1ccnc1)C(c1ccccc1)C1CCCCC1 (configuration not stated)
A 172 [1]
  inhibition: Active
A 172 [3]
  inhibition: Active
A 172 [6]
  inhibition: Active

## CN(C(=O)Cn1ccnc1)C(c1ccccc1)c1ccc(I)cc1 (configuration not stated)
DU-145 [16]
  inhibition: Active
DU-145 [2]
  Activity: Active
A 172 [3]
  inhibition: Active
U-87 MG [9]
  inhibition: Active
A549 [17]
  inhibition: Active
A549 [4]
  inhibition: inactive
U-87 MG [11]
  inhibition at 1 µM: > 30%
U-87 MG [12]
  inhibition at 10 µM: > 30%
A549 [5]
  inhibition: inactive
A 172 [6]
  inhibition: Active

## CN(C(=O)Cn1ccnc1)C(c1ccccc1)c1cccc(Br)c1 (configuration not stated)
A 172 [1]
  inhibition: inactive
A 172 [3]
  inhibition: inactive
U-87 MG [9]
  inhibition at 50 µM: > 30%
A549 [4]
  inhibition: inactive
U-87 MG [11]
  inhibition at 1 µM: > 30%
U-87 MG [12]
  inhibition at 10 µM: > 30%
A549 [5]
  inhibition: inactive
A 172 [6]
  inhibition: inactive

## CN(C(=O)Cn1ccnc1)C(c1ccccc1)c1ccc(OCc2ccc(Br)cc2)cc1 (configuration not stated)
DU-145 [16]
  inhibition: Active
DU-145 [18]
  inhibition: Active
A 172 [3]
  inhibition: Active
DU-145 [19]
  inhibition: Active
U-87 MG [9]
  inhibition: Active
A549 [17]
  inhibition: Active
A549 [4]
  inhibition: inactive
U-87 MG [11]
  inhibition at 1 µM: 20%
U-87 MG [12]
  inhibition at 10 µM: 20%
A549 [5]
  inhibition: inactive
A 172 [6]
  inhibition: Active

## CN(C(=O)Cn1ccnc1)C(c1ccccc1)c1ccc(OCc2ccccc2)cc1 (configuration not stated)
A 172 [1]
  inhibition: Active
DU-145 [16]
  inhibition: Active
DU-145 [18]
  inhibition: Active
A 172 [3]
  inhibition: Active
DU-145 [19]
  inhibition: Active
U-87 MG [9]
  inhibition: Active
A549 [17]
  inhibition: Active
A549 [4]
  inhibition: inactive
U-87 MG [11]
  inhibition at 1 µM: 20%
U-87 MG [12]
  inhibition at 10 µM: 20%
A549 [5]
  inhibition: inactive
A 172 [6]
  inhibition: Active

## O=C(Cn1ccnc1)NC(c1ccccc1)c1ccccc1
Rattus norvegicus
  Selectivity Index: 0.5
